This note sets out measurements from ChEMBL document CHEMBL4406821, “Novel dual inhibitors targeting CDK4 and VEGFR2 synergistically suppressed cancer progression and angiogenesis” (Eur J Med Chem, 2019).

In test [1] the target is Serine/threonine-protein kinase Nek7 (Homo sapiens) (UniProt Q8TDX7). Description: Inhibition of recombinant human NEK7 (2 to end residues) at 1 uM using FLAKSFGSPNRAYKK as substrate incubated for 40 mins in presence of [gamma-33P]-ATP by scintillation counting method relative to control.
The target in test [2] is Death-associated protein kinase 3 (Homo sapiens) (UniProt O43293). Description: Inhibition of recombinant human ZIPK (1 to 290 residues) at 1 uM using KKLNRTLSFAEPG as substrate incubated for 40 mins in presence of [gamma-33P]-ATP by scintillation counting method relative to control.
The target in test [3] is Calcium/calmodulin-dependent protein kinase type 1 (Homo sapiens) (UniProt Q14012). Put plainly: Inhibition of recombinant human CAMKIalpha (2 to end residues) at 1 uM using […] as substrate incubated for 40 mins in presence of [gamma-33P]-ATP by scintillation counting method relative to control. The method in brief:
(§1)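 Tested at a single 1 uM in an outsourced commercial kinase-profiling panel, read as percent inhibition. Each value is the mean of two independent experiments.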

Test [4] deals with Serine/threonine-protein kinase ULK2 (Homo sapiens) (UniProt Q8IYT8). Put plainly: Inhibition of recombinant human ULK2 (1 to 306 residues) at 1 uM using as casein substrate incubated for 40 mins in presence of [gamma-33P]-ATP by scintillation counting method relative to control. The procedure, abridged: as §1
Test [5] deals with Serine/threonine-protein kinase PRP4 homolog (Homo sapiens) (UniProt Q13523). Description: Inhibition of recombinant human PRP4 (663 to end residues) at 1 uM using casein as substrate incubated for 40 mins in presence of [gamma-33P]-ATP by scintillation counting method relative to control.
Test [6] deals with Serine/threonine-protein kinase Chk2 (Homo sapiens), O96017 [R145W]. Put plainly: Inhibition of recombinant human CHK2 R145W mutant (5 to end residues) at 1 uM using KKKVSRSGLYRSP as substrate incubated for 40 mins in presence of [gamma-33P]-ATP by scintillation counting method relative to control. The method in brief:
(§2)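 Kinase panel profiling at 1 μM performed by Eurofins KinaseProfiler; percent inhibition reported as mean of two independent experiments.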

Test [7] has as its target Serine/threonine-protein kinase MARK1 (Homo sapiens) (UniProt Q9P0L2). Description: Inhibition of recombinant human MARK1 (2 to end residues) at 1 uM using KKKVSRSGLYRSPSMPENLNRPR as substrate incubated for 40 mins in presence of [gamma-33P]-ATP by scintillation counting method relative to control.
Test [8] deals with Serine/threonine-protein kinase 32B (Homo sapiens) (UniProt Q9NY57). Put plainly: Inhibition of recombinant human full length STK32B at 1 uM using casein as substrate incubated for 40 mins in presence of [gamma-33P]-ATP by scintillation counting method relative to control.
In test [9] the target is Myosin-IIIb (Homo sapiens) (UniProt Q8WXR4). Put plainly: Inhibition of recombinant human MYO3B (1 to 326 residues) at 1 uM using RLGRDKYKTLRQIRQ as substrate incubated for 40 mins in presence of [gamma-33P]-ATP by scintillation counting method relative to control.
Test [10] addresses Serine/threonine-protein kinase BRSK2 (Homo sapiens) (UniProt Q8IWQ3). Description: Inhibition of recombinant human BRSK2 (2 to end residues) at 1 uM using KKLNRTLSFAEPG as substrate incubated for 40 mins in presence of [gamma-33P]-ATP by scintillation counting method relative to control. The method in brief:
as §2

The target in test [11] is Aurora kinase A (Homo sapiens) (UniProt O14965). Put plainly: Inhibition of recombinant full length human Aurora A at 1 uM using LRRASLG as substrate incubated for 40 mins in presence of [gamma-33P]-ATP by scintillation counting method relative to control. The method in brief:
as §2

Test [12] has as its system Mitogen-activated protein kinase 14 (Homo sapiens), Q16539 [T106M]. Description: Inhibition of recombinant human full length SAPK2a T106M mutant at 1 uM using myelin basic protein as substrate incubated for 40 mins in presence of [gamma-33P]-ATP by scintillation counting method relative to control. The method in brief: as §1
For test [13], the target named is Tyrosine-protein kinase Tec (Homo sapiens) (UniProt P42680). Description: Inhibition of activated recombinant human TEC (174 to end residues) at 1 uM using EFPIYDFLPAKKK as substrate incubated for 40 mins in presence of [gamma-33P]-ATP by scintillation counting method relative to control.
Test [14] has as its target Serine/threonine-protein kinase STK11 (Homo sapiens) (UniProt Q15831). Description: Inhibition of recombinant human full length LKB1 at 1 uM using LSNLYHQGKFLQTFCGSPLYRRR as substrate incubated for 40 mins in presence of [gamma-33P]-ATP by scintillation counting method relative to control.
The next test concerns T47D. Put plainly: Induction of apoptosis in human T47D cells assessed as increase in late apoptotic cells at 20 to 40 nM incubated for 48 hrs by annexin V FITC and propidium iodide staining based flow cytometry. It counts as functional, cell-based. The method in brief:
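Annexin V-FITC/PI double staining with flow-cytometric readout. MDA-MB-231, T-47D, SiHa and HeLa cells were treated with graded concentrations for 48 h. MDA-MB-231 and T-47D were grown in DMEM and SiHa in 1640 medium, each with 10% FBS and 1% penicillin/streptomycin at 37°C under 5% CO2. Early- and late-stage apoptotic fractions were scored.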
(In general: A flow cytometer gives signals particle by particle.)

Test [15] concerns the target Macrophage-stimulating protein receptor (Homo sapiens) (UniProt Q04912). Description: Inhibition of recombinant human RON (983 to end residues) at 1 uM using GGMEDIYFEFMGGKKK as substrate incubated for 40 mins in presence of [gamma-33P]-ATP by scintillation counting method relative to control.
The target in test [16] is Ephrin type-B receptor 2 (Homo sapiens) (UniProt P29323). Description: Inhibition of recombinant human EPhB2 (560 to end residues) at 1 uM using poly(Glu, Tyr) 4:1 as substrate incubated for 40 mins in presence of [gamma-33P]-ATP by scintillation counting method relative to control.
Test [17] concerns the target Serine/threonine-protein kinase SIK1 (Homo sapiens) (UniProt P57059). Description: Inhibition of recombinant human SIK (1 to 281 residues) at 1 uM using AMARAASAAALARRR as substrate incubated for 40 mins in presence of [gamma-33P]-ATP by scintillation counting method relative to control.
Test [18] relates to SiHa. Put plainly: Inhibition of colony formation in human SiHa cells at 40 to 80 nM incubated for 5 days by crystal violet staining based light microscopy. It counts as functional, cell-based. The procedure, abridged: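 4 × 10^3 cells per well were cultured with graded concentrations for 5 days. Cells were then fixed with 20% methanol, stained with 0.5% crystal violet and photographed by light microscopy.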

Test [19] deals with SiHa. Put plainly: Antitumor activity against human SiHa cells xenografted in NOD/SCID BALB/c mouse assessed as reduction in tumor weight at 10 to 40 mg/kg, po administered for 21 days. It is filed as functional, organism-based. Background: Xenograft models place foreign cells or tissue in a host animal.
The target in test [20] is Serine/threonine-protein kinase WNK2 (Homo sapiens) (UniProt Q9Y3S1). Put plainly: Inhibition of recombinant human WNK2 (166 to 489 residues) at 1 uM using myelin basic protein as substrate incubated for 40 mins in presence of [gamma-33P]-ATP by scintillation counting method relative to control.

Active and inactive are the calls of the source. The rule behind the calls is not given here.

Chain of Serine/threonine-protein kinase SIK1 (Homo sapiens) (P57059 whole entry, the tested form may be a part): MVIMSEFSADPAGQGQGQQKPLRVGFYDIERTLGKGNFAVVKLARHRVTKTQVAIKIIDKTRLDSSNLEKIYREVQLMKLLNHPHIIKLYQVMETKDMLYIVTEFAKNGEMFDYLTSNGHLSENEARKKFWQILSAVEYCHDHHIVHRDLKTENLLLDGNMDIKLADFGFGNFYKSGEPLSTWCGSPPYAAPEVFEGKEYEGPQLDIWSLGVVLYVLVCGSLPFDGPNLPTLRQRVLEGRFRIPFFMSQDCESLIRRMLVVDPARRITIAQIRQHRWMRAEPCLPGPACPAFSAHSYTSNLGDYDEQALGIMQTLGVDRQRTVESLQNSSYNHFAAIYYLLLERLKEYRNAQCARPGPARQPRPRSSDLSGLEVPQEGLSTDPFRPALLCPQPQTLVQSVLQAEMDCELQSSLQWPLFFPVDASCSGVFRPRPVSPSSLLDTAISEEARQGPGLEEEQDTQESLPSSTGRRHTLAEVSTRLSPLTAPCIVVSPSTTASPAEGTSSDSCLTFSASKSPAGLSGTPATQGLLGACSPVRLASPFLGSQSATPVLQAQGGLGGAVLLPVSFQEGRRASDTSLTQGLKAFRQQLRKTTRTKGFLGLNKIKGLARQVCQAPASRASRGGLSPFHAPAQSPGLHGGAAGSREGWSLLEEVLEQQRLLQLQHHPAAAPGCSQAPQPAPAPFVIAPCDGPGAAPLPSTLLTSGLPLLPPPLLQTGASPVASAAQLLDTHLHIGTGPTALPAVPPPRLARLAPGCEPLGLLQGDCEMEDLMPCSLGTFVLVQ
Chain of Macrophage-stimulating protein receptor (Homo sapiens) (Q04912 25-304 limits assumed): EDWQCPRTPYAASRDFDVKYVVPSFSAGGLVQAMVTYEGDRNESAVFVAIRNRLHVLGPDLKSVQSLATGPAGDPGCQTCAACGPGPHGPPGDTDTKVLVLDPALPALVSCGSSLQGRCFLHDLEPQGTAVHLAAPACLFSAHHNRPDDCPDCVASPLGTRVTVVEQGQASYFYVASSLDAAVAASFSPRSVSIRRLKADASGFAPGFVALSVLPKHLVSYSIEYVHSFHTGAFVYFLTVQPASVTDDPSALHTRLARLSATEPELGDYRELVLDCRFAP
Chain of Macrophage-stimulating protein receptor (Homo sapiens) (Q04912 310-1400 limits assumed): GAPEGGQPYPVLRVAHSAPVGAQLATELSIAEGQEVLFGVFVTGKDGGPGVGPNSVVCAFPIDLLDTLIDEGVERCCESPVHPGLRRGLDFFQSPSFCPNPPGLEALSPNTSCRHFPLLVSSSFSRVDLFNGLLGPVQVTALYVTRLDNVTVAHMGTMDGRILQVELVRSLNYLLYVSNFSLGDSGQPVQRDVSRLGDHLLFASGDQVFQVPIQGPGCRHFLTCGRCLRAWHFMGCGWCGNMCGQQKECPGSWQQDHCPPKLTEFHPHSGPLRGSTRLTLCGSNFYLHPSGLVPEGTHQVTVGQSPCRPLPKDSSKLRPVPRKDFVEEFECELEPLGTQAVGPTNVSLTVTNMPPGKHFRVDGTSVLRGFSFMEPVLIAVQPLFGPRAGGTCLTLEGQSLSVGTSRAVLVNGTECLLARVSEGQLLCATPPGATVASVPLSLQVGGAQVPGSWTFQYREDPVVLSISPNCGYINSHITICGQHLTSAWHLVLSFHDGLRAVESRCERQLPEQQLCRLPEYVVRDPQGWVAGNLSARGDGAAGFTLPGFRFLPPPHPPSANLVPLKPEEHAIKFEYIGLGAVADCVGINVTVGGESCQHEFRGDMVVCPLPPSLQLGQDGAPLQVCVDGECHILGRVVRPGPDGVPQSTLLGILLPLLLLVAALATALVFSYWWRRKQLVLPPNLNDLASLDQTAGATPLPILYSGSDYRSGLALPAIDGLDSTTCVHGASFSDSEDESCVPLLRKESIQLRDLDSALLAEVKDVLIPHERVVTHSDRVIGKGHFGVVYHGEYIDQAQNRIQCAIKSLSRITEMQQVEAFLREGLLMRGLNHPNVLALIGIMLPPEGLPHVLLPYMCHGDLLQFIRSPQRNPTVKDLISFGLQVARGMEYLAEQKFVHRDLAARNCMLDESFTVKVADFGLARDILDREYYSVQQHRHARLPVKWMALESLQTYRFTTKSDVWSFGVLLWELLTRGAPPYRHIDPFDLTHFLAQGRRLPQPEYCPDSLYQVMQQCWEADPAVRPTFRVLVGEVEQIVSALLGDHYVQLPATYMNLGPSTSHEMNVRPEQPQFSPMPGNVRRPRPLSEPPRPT
Chain of Ephrin type-B receptor 2 (Homo sapiens) (P29323 whole entry, the tested form may be a part): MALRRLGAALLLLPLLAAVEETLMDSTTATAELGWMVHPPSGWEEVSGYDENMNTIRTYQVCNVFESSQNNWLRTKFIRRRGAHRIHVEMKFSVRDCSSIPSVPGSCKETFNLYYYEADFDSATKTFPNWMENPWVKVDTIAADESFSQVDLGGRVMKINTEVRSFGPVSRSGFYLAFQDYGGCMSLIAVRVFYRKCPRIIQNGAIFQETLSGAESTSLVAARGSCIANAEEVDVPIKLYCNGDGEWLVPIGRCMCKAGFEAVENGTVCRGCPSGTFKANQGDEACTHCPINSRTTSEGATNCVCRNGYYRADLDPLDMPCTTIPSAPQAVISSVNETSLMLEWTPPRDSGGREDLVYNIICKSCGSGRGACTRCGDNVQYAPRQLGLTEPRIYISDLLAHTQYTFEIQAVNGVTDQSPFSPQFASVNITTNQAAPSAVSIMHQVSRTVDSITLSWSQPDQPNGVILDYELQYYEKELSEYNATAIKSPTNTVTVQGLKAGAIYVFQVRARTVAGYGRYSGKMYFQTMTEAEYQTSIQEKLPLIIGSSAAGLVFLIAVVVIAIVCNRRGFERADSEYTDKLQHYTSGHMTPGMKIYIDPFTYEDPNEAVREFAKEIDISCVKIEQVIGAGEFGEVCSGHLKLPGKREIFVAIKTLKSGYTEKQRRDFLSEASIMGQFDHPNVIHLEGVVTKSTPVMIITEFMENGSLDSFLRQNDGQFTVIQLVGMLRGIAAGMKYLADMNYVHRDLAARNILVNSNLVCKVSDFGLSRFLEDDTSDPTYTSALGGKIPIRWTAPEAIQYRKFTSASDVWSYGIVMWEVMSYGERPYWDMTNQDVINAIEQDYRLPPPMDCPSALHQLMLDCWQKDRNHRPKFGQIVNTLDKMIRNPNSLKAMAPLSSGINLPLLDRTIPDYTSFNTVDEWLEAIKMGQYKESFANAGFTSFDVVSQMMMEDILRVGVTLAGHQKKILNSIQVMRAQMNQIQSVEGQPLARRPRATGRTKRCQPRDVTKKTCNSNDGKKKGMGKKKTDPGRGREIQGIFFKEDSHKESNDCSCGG
Chain of Serine/threonine-protein kinase STK11 (Homo sapiens) (Q15831 whole entry): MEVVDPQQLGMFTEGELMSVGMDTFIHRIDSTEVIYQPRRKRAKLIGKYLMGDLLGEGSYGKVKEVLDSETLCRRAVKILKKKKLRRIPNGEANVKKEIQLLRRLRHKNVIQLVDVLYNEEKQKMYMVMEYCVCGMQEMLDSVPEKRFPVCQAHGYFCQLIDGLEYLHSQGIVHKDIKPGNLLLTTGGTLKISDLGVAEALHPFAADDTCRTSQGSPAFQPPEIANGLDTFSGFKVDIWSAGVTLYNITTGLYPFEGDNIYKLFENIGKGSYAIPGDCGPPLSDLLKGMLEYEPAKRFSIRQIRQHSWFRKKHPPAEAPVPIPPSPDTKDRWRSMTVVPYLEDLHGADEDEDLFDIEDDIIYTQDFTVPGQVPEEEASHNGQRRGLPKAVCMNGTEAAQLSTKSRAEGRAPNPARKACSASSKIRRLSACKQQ
Chain of Serine/threonine-protein kinase ULK2 (Homo sapiens) (Q8IYT8 whole entry, the tested form may be a part): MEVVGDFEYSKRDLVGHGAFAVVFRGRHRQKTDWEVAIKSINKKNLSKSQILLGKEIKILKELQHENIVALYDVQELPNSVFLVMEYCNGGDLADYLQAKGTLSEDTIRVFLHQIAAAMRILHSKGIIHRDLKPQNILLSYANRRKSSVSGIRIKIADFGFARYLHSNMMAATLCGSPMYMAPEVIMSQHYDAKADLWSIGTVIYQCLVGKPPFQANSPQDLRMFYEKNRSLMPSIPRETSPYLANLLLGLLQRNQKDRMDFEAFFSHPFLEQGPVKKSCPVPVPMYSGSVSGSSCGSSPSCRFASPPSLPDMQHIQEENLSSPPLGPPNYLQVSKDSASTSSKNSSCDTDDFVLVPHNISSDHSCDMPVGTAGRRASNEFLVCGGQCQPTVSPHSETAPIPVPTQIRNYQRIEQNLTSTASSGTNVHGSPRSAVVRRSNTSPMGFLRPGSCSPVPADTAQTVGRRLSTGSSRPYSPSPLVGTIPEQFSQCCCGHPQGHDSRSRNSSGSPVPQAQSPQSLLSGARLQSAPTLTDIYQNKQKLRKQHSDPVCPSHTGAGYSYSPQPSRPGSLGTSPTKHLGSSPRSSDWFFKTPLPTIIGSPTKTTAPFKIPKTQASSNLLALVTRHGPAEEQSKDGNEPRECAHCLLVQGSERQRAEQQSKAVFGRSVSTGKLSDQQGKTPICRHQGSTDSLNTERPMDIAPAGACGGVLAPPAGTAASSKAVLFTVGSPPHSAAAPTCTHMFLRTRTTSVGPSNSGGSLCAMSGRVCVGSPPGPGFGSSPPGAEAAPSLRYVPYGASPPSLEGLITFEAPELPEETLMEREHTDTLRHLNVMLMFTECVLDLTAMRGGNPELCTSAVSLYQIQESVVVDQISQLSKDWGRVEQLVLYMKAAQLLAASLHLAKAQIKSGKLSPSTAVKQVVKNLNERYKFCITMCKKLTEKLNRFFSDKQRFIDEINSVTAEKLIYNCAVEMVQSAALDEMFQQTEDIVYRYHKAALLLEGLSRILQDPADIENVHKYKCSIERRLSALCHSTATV
Chain of Calcium/calmodulin-dependent protein kinase type 1 (Homo sapiens) (Q14012 whole entry, looked up): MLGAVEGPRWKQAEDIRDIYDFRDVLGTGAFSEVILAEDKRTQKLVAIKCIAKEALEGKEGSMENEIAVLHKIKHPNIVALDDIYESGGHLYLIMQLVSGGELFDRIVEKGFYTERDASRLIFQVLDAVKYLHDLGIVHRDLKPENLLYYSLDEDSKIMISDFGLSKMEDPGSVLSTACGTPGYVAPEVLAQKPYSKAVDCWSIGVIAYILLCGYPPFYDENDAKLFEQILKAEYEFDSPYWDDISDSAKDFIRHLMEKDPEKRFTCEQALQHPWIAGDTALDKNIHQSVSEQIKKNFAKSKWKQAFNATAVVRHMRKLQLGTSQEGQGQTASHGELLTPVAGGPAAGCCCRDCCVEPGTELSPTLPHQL

As for `Cc1ccc(NC(=O)C2(C(=O)Nc3ccc(Nc4ncc(F)c(-c5cc(F)c6nc(C)n(C(C)C)c6c5)n4)cc3)CC2)cc1`, the inhibition (as a rule, the percentage by which the read-out fell short of the control) is 3% in test [1]; 12% in test [2]; 0% in test [3]; 0% in test [4]; 48% in test [5]; 28% in test [6]. Further, the inhibition came to 74% in test [7]; 2% in test [8]; 10% in test [9]; 54% in test [10]; 79% in [11]; 60% in test [12]. In addition, the inhibition in test [13] was found to be 1%; in test [14] it was 12%; in [15], 54%; in [16] it was 23%; in [17] it was 21%; in test [20] it was 47%. The outcome with T47D was Active. Moreover, the inhibition entry with SiHa [18] and in the test with SiHa [19] was “Active” each time.
